# A selection: hits, their analogues and other compounds. The true share with any hit is near 3.5%.
# MrgX1 ag: agonists of human MrgX1 receptor. Q96LB2. MrgX1-HEK293 cells, Fluo-4 calcium fluorescence, agonist mode; stronger effect = higher value. B-score at 10 µM. 310,000 tested, 0.44% active;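 active = calcium response B-score plate-corrected fluorescence ratio at least 3 library SD, with starting fluorescence B-score inside 5 SD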
# Target sequence (Q96LB2 whole entry, looked up): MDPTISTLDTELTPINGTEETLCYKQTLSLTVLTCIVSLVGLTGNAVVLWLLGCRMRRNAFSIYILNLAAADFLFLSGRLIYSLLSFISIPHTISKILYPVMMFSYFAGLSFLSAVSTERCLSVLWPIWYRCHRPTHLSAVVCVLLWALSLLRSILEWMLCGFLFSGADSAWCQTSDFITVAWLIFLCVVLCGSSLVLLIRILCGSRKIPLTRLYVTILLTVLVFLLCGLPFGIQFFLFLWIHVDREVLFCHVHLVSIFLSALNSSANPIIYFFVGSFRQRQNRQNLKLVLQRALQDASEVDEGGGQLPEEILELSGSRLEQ
#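 Test system: HEK293 cells stably expressing human MrgX1 receptor; amount: 15,000 cells per well; doses: compound delivered in addition one of three; times: overnight plating before 1 h dye loading; detection: Fluo-4 NW calcium-flux fluorescence, kinetic read; read-out basis: B-scored fluorescence response ratio; controls: positive and negative controls per plate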
# RGS4 block: human RGS4 inhibition; P49798; HEK293 M3R/RGS4 inducible, Fluo-4 calcium flux; stronger effect = higher value; triggered by carbachol at its EC20; B-score at 10 µM; 310,000 tested, 0.45% active; AID 463165;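 active = B-score, a plate-corrected calcium signal, over three deviations above library mean, with baseline fluorescence within five deviations of library mean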;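 also: RGS4 expression induced by doxycycline in cells with stable M3 receptor; B-score is computed from the integrated fluorescence ratio over baseline after carbachol; higher B-score means a larger calcium signal and so more RGS4 inhibition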
# MrgX1 PAM: human MrgX1 positive allosteric modulation, primary screen; Q96LB2; MrgX1-HEK293, Fluo-4 calcium flux, FDSS; stronger effect = higher value; B-score at 10 µM; 310,000 tested, 0.63% active;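 active = plate-corrected calcium response at least 3 library SD above typical, normal starting fluorescence, not activating the receptor alone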;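 also: compound read alongside a low EC10 to EC30 dose of BAM8-22 agonist; peak minus trough fluorescence over baseline measured at the second addition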
# MrgX1 antag: antagonists of human MrgX1 receptor | MRGX1-HEK293 calcium flux, Fluo-4, BAM8-22 antagonism; stronger effect = lower value | Q96LB2 | 310,000 tested, 1.3% active | B-score at 10 µM;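 active = calcium-response B-score plate-corrected more than 3 library SD below zero, starting fluorescence within 5 deviations, no agonist response on first addition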;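 also: peak minus trough fluorescence over baseline after final BAM8-22 challenge near maximal dose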
# RGS4 act: RGS4 potentiation or activation; HEK293 M3R/inducible RGS4, carbachol calcium flux Fluo4; stronger effect = lower value; B-score at 10 µM; 310,000 tested, 0.92% active; AID 463111;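 active = B-score of the integrated calcium signal more than 4 SD below the library mean, with starting fluorescence not abnormally high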;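 also: negative B-score means reduced calcium response which marks RGS4 activation or potentiation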
#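 Assay system: HEK293 FlpIn-TREx cells, stable M3R, doxycycline-inducible RGS4 / Probe or stimulus: carbachol, ECmax concentration / Times: overnight RGS4 induction, 30 min dye load 37 °C, 20 min compound RT / Signal: kinetic calcium fluorescence imaging with Fluo4-AM dye, 2 µM / Measure: Agonist-evoked peak-minus-minimum fluorescence over baseline, integrated ratio, B score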
# RGS4 inh valid: validation of RGS4 inhibitors; shares compounds with RGS4 block; HEK293 M3R/RGS4, carbachol calcium Fluo-4 fluorescence; carbachol added at its EC20; 0 = buffer wells, 100 = carbachol control; calcium response, % at 10 µM; 1,700 tested, 65% active; AID 492999;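 active = duplicate-averaged calcium response above the buffer-only control mean plus 5 SD of those controls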;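 also: integrated fluorescence ratio F max minus min over baseline F0; higher response in RGS4-induced cells means RGS4 inhibition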
# RGS4 uninduced: non-induced cell nonspecific activity of RGS4 inhibitors; shares compounds with RGS4 block; 1,900 tested, 20% active; HEK293 M3R non-induced, carbachol calcium Fluo-4; submaximal (EC20) carbachol stimulus; buffer wells 0%, carbachol control wells 100%; activity (percent), % at 10 µM; call rule not given here;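 also: RGS4 induction absent so cells express M3R without RGS4; higher means more calcium signal and flags a non-specific hit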
# M3R basal Ca ctr: second counter-screen for RGS4 inhibitors: non-induced cells without carbachol. shares compounds with RGS4 block. HEK293 M3R/RGS4 non-induced, Fluo-4 calcium, no carbachol; normalised: buffer wells 0%, carbachol wells 100%. calcium response (agonist-mode artifact), % at 10 µM. 1,900 tested, 22% active;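 active = duplicate-averaged calcium rise in uninduced cells above buffer wells' mean plus 5 SD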
# * = called active by the depositor; i = inactive; . = not tested or not shown.
SMILES,MrgX1 ag,RGS4 block,MrgX1 PAM,MrgX1 antag,RGS4 act,RGS4 inh valid,RGS4 uninduced,M3R basal Ca ctr
CCn1c2ccccc2c2cc(/C=N/NC(=O)c3ccccc3)ccc21,i,i,i,i,i,i,i,i
CC(NS(=O)(=O)c1cc2c3c(c1)CCC(=O)N3CCC2)c1ccccc1 (stereo not drawn),i,i,i,i,i,.,.,.
COC(=O)c1ccc(COc2ccccc2/C=C(\C#N)C(=O)Nc2c(C)cccc2C)cc1,i,5.6*,i,i,i,8.0%*,i,i
COc1ccccc1N1CCN(C(=O)CSc2nc3ccccc3nc2N2CCCCC2)CC1,i,i,i,i,i,.,.,.
COc1ccc(CCNC(=O)CCc2cn(C)c3ccccc23)c(OC)c1OC,i,i,i,i,i,.,.,.
Cc1cc2cc(C(c3nnnn3Cc3ccccc3)N3CCc4ccccc43)c(=O)[nH]c2cc1C (stereo not drawn),i,i,i,i,i,.,i,7.0%*
COc1ccc(CNC(=O)C2CC(C)=CCC2C(=O)O)cc1 (stereo not drawn),i,i,i,i,i,.,.,.
CC(C)(C)c1ccc(CN2N=Nc3ccccc3S2(=O)=O)cc1,i,i,i,i,i,.,.,.
CCn1c(=O)c2c(n3c(=S)[nH]nc13)-c1ccccc1CC21CCCCC1,i,8.3*,i,i,i,46%*,57%*,i
NNC(=O)COc1ccc(-c2n[nH]c(C(F)(F)F)c2-c2ccc(Br)cc2)c(O)c1,i,8.1*,i,i,i,56%*,62%*,i
Cc1cc(C)c(-c2csc(NC(=O)C3=COCCO3)n2)cc1C,i,i,i,i,i,.,i,i
Cc1ccc(C(c2nnnn2Cc2cccs2)N2CCN(C(=O)c3ccco3)CC2)cc1 (stereo not drawn),i,i,i,i,i,.,.,.
CC1(C)CC(=O)C(=Cc2cn(-c3ccccc3)nc2-c2ccc(Cl)cc2)C(=O)C1,i,i,i,i,i,i,i,i
CC(NC(=O)c1ccco1)c1nc(-c2ccccc2)no1 (stereo not drawn),i,i,i,i,i,.,.,.
Cn1c2ccccc2c2cc(/C=N/NC(=O)c3cc(O)cc(O)c3)ccc21,i,i,i,i,-7.2*,i,i,i
CC1=NNC(=O)C1C(c1cccc(O)c1)C(C#N)C#N (stereo not drawn),i,i,i,i,i,.,.,.
COc1cc(C2C3=C(CCCC3=O)Nc3ccc4ncccc4c32)ccc1O (stereo not drawn),i,i,i,i,i,.,.,.
CN(C1CCCCC1)S(=O)(=O)c1cc2c(cc1Cl)NC(=O)CO2,i,i,i,i,i,.,.,.
COc1cc(/C=C/C(=O)c2ccc(C)cc2)ccc1OCC#N,i,i,i,i,i,i,32%*,i
Cc1nc(-c2ccccc2)sc1C(=O)/C=C/c1ccc(Cl)cc1,i,12*,i,i,i,7.5%*,30%*,16%*
COc1ccc(-c2cc(C(F)(F)F)n3nc(C(=O)NCc4ccco4)cc3n2)cc1,i,i,i,i,i,.,i,i
CCCc1cc(=O)n2nc(N3CCC(C(=O)NCc4ccco4)CC3)sc2n1,i,i,i,i,i,.,.,.
Cc1cc2cc(C)c(NCCNC(=O)c3cccc(F)c3)nc2cc1C,i,5.3*,i,i,i,i,i,i

# Source: PubChem BioAssay (Johns Hopkins Ion Channel Center)
